Reference: ChEMBL document CHEMBL4340525, “Tumor-Targeted Delivery of 6-Diazo-5-oxo-l-norleucine (DON) Using Substituted Acetylated Lysine Prodrugs” (J Med Chem, 2019)

How the values were obtained:
[1] = Stability in swine plasma assessed as parent compound remaining at 20 uM measured after 1 hr by LC-MS/MS analysis; conditions: Sus scrofa, pig
[2] = Stability in mouse plasma assessed as parent compound remaining at 20 uM measured after 1 hr by LC-MS/MS analysis
[3] = Stability in swine jejunum at 20 uM measured after 1 hr by LC-MS/MS analysis; type: ADME, tissue-based, Sus scrofa; conditions: pig
Summary of the method: (§1)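 Washed swine jejunum was diluted 10-fold in 0.1 M potassium phosphate buffer and probe-sonicated. Prodrug was spiked at 20 µM final and incubated 1 h at 37 °C with orbital shaking. Triplicate quench in acetonitrile with losartan internal standard. Percent parent remaining by LC-MS/MS peak-area ratio.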

[4] = Stability in human plasma assessed as parent compound remaining at 20 uM measured after 1 hr by LC-MS/MS analysis
[5] = Stability in swine liver homogenates assessed as parent compound remaining at 20 uM measured after 1 hr by LC-MS/MS analysis; conditions: Sus scrofa, pig, tissue homogenate
[6] = Stability in human plasma suspended with human P493B cells at 20 uM measured after 1 hr by LC-MS/MS analysis; type: ADME, cell-free
Summary of the method: (§2)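 Cells were grown in RPMI 1640 with 10% FBS, washed in DPBS and resuspended in human plasma at 10 million cells/mL. After 5 min preincubation at 37 °C, compound was added at 20 µM final for 1 h. The mix was centrifuged at 10 000g and the washed pellet and plasma were quantified separately. DON was read by LC-MS/MS after dabsyl chloride derivatisation, intact prodrug directly. Standard curves were made in naive cells or plasma.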

[7] = Drug level in human P493B cells suspended in human plasma assessed as tumor cell to plasma ratio by measuring 6-diazo-5-oxo-L-norleucine formation at 20 uM measured after 1 hr by LC-MS/MS analysis relative to 6-diazo-5-oxo-L-norleucine alone; type: ADME, cell-based
Summary of the method: as §2

[8] = Prodrug conversion in human P493B cells suspended in human plasma assessed as 6-diazo-5-oxo-L-norleucine formation at 20 uM measured after 1 hr by LC-MS/MS analysis; type: ADME, cell-based
Summary of the method: as §2

[9] = Drug level in human P493B cells suspended in human plasma assessed as tumor cell to plasma ratio by measuring 6-diazo-5-oxo-L-norleucine formation at 20 uM measured after 1 hr by LC-MS/MS analysis; type: ADME, cell-based
Summary of the method: as §2

[10] = Stability in swine jejunum assessed as parent compound remaining at 20 uM measured after 1 hr by LC-MS/MS analysis; type: ADME, tissue-based, Sus scrofa; conditions: pig
Summary of the method: as §1

[11] = species: Homo sapiens; assay: (§3) Antiproliferative activity against human P493B cells measured after 72 hrs by CellTiter 96 aqueous one solution cell proliferation assay; type: functional, cell-based
Summary of the method: (§4)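 P493B lymphoma cells seeded at 20 000 cells/well in growth medium. DMSO stocks added as a 1:10 serial dilution, final 0.2% DMSO. Cells grown 72 h with compound, then given CellTiter 96 AQueous reagent for 2 h and read by absorbance at 490 nm. EC50 obtained by nonlinear regression of log-transformed data.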

[12] = as §3; type: functional, cell-based
Summary of the method: as §4

[13] = Drug level in human P493B cells suspended in human plasma assessed as tumor cell to plasma ratio at 20 uM measured after 1 hr by LC-MS/MS analysis; type: ADME, cell-based
Summary of the method: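 P493B cells grown in RPMI 1640 with 10% FBS, then suspended in human plasma at 10 million cells/mL. Suspension preincubated 5 min at 37 °C, dosed to a final 20 μM, held 1 h at 37 °C, then spun to separate cells from plasma. DON and intact prodrug in pellet and plasma measured by LC-MS/MS; for DON, after dabsyl chloride derivatization. Ratio = cell DON/plasma DON.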

[14] = Prodrug conversion in human P493B cells suspended in human plasma assessed as (S)-isopropyl 2-amino-6-diazo-5-oxohexanoate formation measured after 1 hr by HRMS analysis; type: ADME, cell-based
Summary of the method: (§5)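 Metabolite identification: compound was incubated 1 h with 10 million P493B cells suspended in 1 mL human plasma. Cell pellets were collected and metabolites identified by HRMS.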

[15] = Prodrug conversion in human P493B cells suspended in human plasma assessed as 6-diazo-5-oxo-L-norleucine formation measured after 1 hr by HRMS analysis; type: ADME, cell-based
Summary of the method: as §5

Structure (SMILES) | Stability [1] [%] | Stability [2] [%] | Stability [3] | Stability [4] [%] | Stability [5] [%] | Stability [10] [%] | also measured
CC(=O)NCCCC[C@H](NC(=O)OCC1c2ccccc2-c2ccccc21)C(=O)N[C@@H](CCC(=O)C=[N+]=[N-])C(=O)OC(C)C | 78 | 2 | Unstable | 93 | 19 | – | –
CCCCCCCCCCCCCCCC(=O)N[C@@H](CCCCNC(C)=O)C(=O)N[C@@H](CCC(=O)C=[N+]=[N-])C(=O)OC(C)C | 88 | 30 | Unstable | 84 | – | – | –
CC(=O)NCCCC[C@H](NC(=O)OC(C)(C)C)C(=O)N[C@@H](CCC(=O)C=[N+]=[N-])C(=O)OC(C)C | 85 | 1 | – | 95 | – | – | Stability [6]: Stable; fold change (FC) [7]: 32; Drug metabolism [8]: Metabolite_Detected; Ratio [9]: 13
CC(=O)NCCCC[C@H](NC(=O)Cc1c[nH]c2ccccc12)C(=O)N[C@@H](CCC(=O)C=[N+]=[N-])C(=O)OC(C)C | 98 | 0 | – | 94 | 40 | > 50 | –
[N-]=[N+]=CC(=O)CC[C@H](N)C(=O)O [6-DIAZO-5-OXO-L-NORLEUCINE] | – | – | – | – | – | – | Activity [11]: Dose-dependent effect; EC50 [12]: 10 µM; Ratio [13]: 0.4
CC(C)OC(=O)[C@H](CCC(=O)C=[N+]=[N-])NC(=O)[C@H](CCCCN)NC(=O)C12CC3CC(CC(C3)C1)C2 | – | – | – | – | – | – | Drug metabolism [14]: Metabolite_Detected
CC(=O)NCCCC[C@H](NC(=O)OC12CC3CC(CC(C3)C1)C2)C(=O)N[C@@H](CCC(=O)C=[N+]=[N-])C(=O)OC(C)C | 77 | 4 | – | 100 | – | > 50 | –
CC(=O)NCCCC[C@H](NC(=O)[C@H](Cc1c[nH]c2ccccc12)NC(=O)C(C)(C)C)C(=O)N[C@@H](CCC(=O)C=[N+]=[N-])C(=O)OC(C)C | 95 | 0 | Unstable | 88 | – | – | –
CC(=O)NCCCC[C@H](NC(=O)[C@@H]1Cc2ccccc2CN1)C(=O)N[C@@H](CCC(=O)C=[N+]=[N-])C(=O)OC(C)C | 62 | 0 | Unstable | 95 | 0 | – | –
CC(C)OC(=O)[C@@H](N)CCC(=O)C=[N+]=[N-] | – | – | – | – | – | – | Drug metabolism [15]: Metabolite_Detected
CC(=O)NCCCC[C@H](NC(=O)[C@@H](N)Cc1c[nH]c2ccccc12)C(=O)N[C@@H](CCC(=O)C=[N+]=[N-])C(=O)OC(C)C | 19 | 0 | Unstable | 7 | 0 | – | –

Now from value to compound, other results behind:

Stability [1] [%] | Stability [2] [%] | Stability [3] | Stability [4] [%] | Stability [5] [%] | Stability [10] [%] | Structure (SMILES) | also measured
98 | 0 | – | 110 | 72 | > 50 | CC(=O)NCCCC[C@H](NC(=O)[C@@H]1Cc2ccccc2CN1C(C)=O)C(=O)N[C@@H](CCC(=O)C=[N+]=[N-])C(=O)OC(C)C | Stability [6]: Stable; fold change (FC) [7]: 115; Drug metabolism [8]: 0.12 µM; Ratio [9]: 46
91 | 0 | – | 95 | – | > 50 | CCCCCCCC(=O)N[C@@H](CCCCNC(C)=O)C(=O)N[C@@H](CCC(=O)C=[N+]=[N-])C(=O)OC(C)C | –
75 | 0 | – | 102 | 67 | > 50 | CC(=O)NCCCC[C@H](NC(=O)[C@H](Cc1c[nH]c2ccccc12)NC(C)=O)C(=O)N[C@@H](CCC(=O)C=[N+]=[N-])C(=O)OC(C)C | Stability [6]: Stable; fold change (FC) [7]: 30; Drug metabolism [8]: Metabolite_Detected; Ratio [9]: 11
